Source: ChEMBL document CHEMBL1155262, “A new class of anticonvulsants possessing 6 Hz activity: 3,4-dialkyloxy thiophene bishydrazones” (Eur J Med Chem, 2009)
The source made the active and inactive calls. The rule behind the calls is not given here.

Tests used:
Mus musculus [1] = assay: Anticonvulsant activity in mouse CF1 albino assessed as inhibition of minimal electric shock-induced seizure at 30 mg/kg, ip after 2 hrs; assay type: functional, organism-based; parameters: dose 30 mg/kg
In short: (§1)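 6 Hz psychomotor seizure model in male CF-1 albino mice dosed i.p. Four mice per time point (0.25, 0.5, 1, 2, 4 h) received corneal-electrode current of 32 mA for 3 s. Untreated mice show a minimal clonic phase followed by stereotyped automatistic behaviour. Results given as number protected out of 4.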

Mus musculus [2] = assay: Anticonvulsant activity in mouse CF1 albino assessed as inhibition of minimal electric shock-induced seizure at 30 mg/kg, ip after 4 hrs; assay type: functional, organism-based; parameters: dose 30 mg/kg; in short: as §1
Mus musculus [3] = assay: Anticonvulsant activity in mouse CF1 albino assessed as inhibition of subcutaneous metrazole-induced seizure at 300 mg/kg, ip after 0.5 hrs; assay type: functional, organism-based; parameters: dose 300 mg/kg
Mus musculus [4] = assay: Anticonvulsant activity in mouse CF1 albino assessed as inhibition of maximal electric shock-induced seizure at 300 mg/kg, ip after 4 hrs; assay type: functional, organism-based; parameters: dose 300 mg/kg
In short: (§2)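 Male CF-1 albino mice (18–25 g); compound suspended in 0.5% methyl cellulose/water or PEG 200, given i.p. at 30, 100 and 300 mg/kg (0.01 mL/g). Tested 0.5 or 4 h after dosing. Protection = abolition of hind limb tonic extensor component of MES seizure.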

Mus musculus [5] = assay: Anticonvulsant activity in ip dosed mouse CF1 albino assessed as inhibition of maximal electric shock-induced seizure after 0.5 hrs; assay type: functional; in short: as §2
Mus musculus [6] = assay: Anticonvulsant activity in mouse CF1 albino assessed as inhibition of subcutaneous metrazole-induced seizure at 300 mg/kg, ip after 4 hrs; assay type: functional, organism-based; parameters: dose 300 mg/kg
Mus musculus [7] = assay: Neurotoxicity against mouse CF1 albino assessed as minimal motor impairment at 300 mg/kg, ip after 0.5 hrs by rotord test; assay type: toxicity, organism-based; parameters: dose 300 mg/kg, route intraperitoneal; conditions: in vivo
In short: (§3)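 Rotorod minimal motor impairment in male CF-1 albino mice (18–25 g) after i.p. dosing at 30, 100 or 300 mg/kg in 0.5% methyl cellulose/water or PEG 200. Mice placed on a rod rotating at 6 rpm at 0.5 or 4 h. Value is minimum dose causing impairment in at least one mouse.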

Mus musculus [8] = assay: Neurotoxicity against mouse CF1 albino assessed as minimal motor impairment at 300 mg/kg, ip after 4 hrs by rotord test; assay type: toxicity, organism-based; parameters: dose 300 mg/kg, route intraperitoneal; conditions: in vivo; in short: as §3
Mus musculus [9] = assay: Anticonvulsant activity in mouse CF1 albino assessed as inhibition of minimal electric shock-induced seizure at 100 mg/kg, ip after 4 hrs; assay type: functional, organism-based; parameters: dose 100 mg/kg; in short: as §1
Mus musculus [10] = assay: Anticonvulsant activity in mouse CF1 albino assessed as inhibition of minimal electric shock-induced seizure at 60 mg/kg, ip after 0.25 hrs; assay type: functional, organism-based; parameters: dose 60 mg/kg; in short: as §1
Mus musculus [11] = assay: Anticonvulsant activity in mouse CF1 albino assessed as inhibition of minimal electric shock-induced seizure at 60 mg/kg, ip after 0.5 hrs; assay type: functional, organism-based; parameters: dose 60 mg/kg; in short: as §1
Mus musculus [12] = assay: Anticonvulsant activity in mouse CF1 albino assessed as inhibition of minimal electric shock-induced seizure at 60 mg/kg, ip after 1 hr; assay type: functional, organism-based; parameters: dose 60 mg/kg; in short: as §1
Mus musculus [13] = assay: Anticonvulsant activity in mouse CF1 albino assessed as inhibition of minimal electric shock-induced seizure at 60 mg/kg, ip after 2 hrs; assay type: functional, organism-based; parameters: dose 60 mg/kg; in short: as §1
Mus musculus [14] = assay: Anticonvulsant activity in mouse CF1 albino assessed as inhibition of minimal electric shock-induced seizure at 60 mg/kg, ip after 4 hrs; assay type: functional, organism-based; parameters: dose 60 mg/kg; in short: as §1
Mus musculus [15] = assay: Anticonvulsant activity in mouse CF1 albino assessed as inhibition of minimal electric shock-induced seizure at 100 mg/kg, ip after 0.25 hrs; assay type: functional, organism-based; parameters: dose 100 mg/kg; in short: as §1
Mus musculus [16] = assay: Anticonvulsant activity in mouse CF1 albino assessed as inhibition of minimal electric shock-induced seizure at 100 mg/kg, ip after 0.5 hrs; assay type: functional, organism-based; parameters: dose 100 mg/kg; in short: as §1
Mus musculus [17] = assay: Anticonvulsant activity in mouse CF1 albino assessed as inhibition of minimal electric shock-induced seizure at 100 mg/kg, ip after 1 hr; assay type: functional, organism-based; parameters: dose 100 mg/kg; in short: as §1

| SMILES | Activity (Mus musculus [1]) | Activity (Mus musculus [2]) | Activity (Mus musculus [3]) | Activity (Mus musculus [4]) | Activity (Mus musculus [5]) [mg/kg] | Activity (Mus musculus [6]) | Activity (Mus musculus [7]) | Activity (Mus musculus [8]) | Activity (Mus musculus [9]) | Activity (Mus musculus [10]) | Activity (Mus musculus [11]) | Activity (Mus musculus [12]) | Activity (Mus musculus [13]) | Activity (Mus musculus [14]) | Activity (Mus musculus [15]) | Activity (Mus musculus [16]) | Activity (Mus musculus [17]) |
| --- | --- | --- | --- | --- | --- | --- | --- | --- | --- | --- | --- | --- | --- | --- | --- | --- | --- |
| C/C(=N\NC(=O)c1sc(C(=O)N/N=C(\C)c2cccs2)c2c1OCCO2)c1cccs1 | inactive | inactive | inactive | inactive | 300 | inactive | Not Active | Not Active | inactive | – | – | – | – | – | – | – | – |
| CCCCCCCOc1c(C(=O)N/N=C/c2ccc([N+](=O)[O-])cc2)sc(C(=O)N/N=C/c2ccc([N+](=O)[O-])cc2)c1OCCCCCCC | – | – | – | – | – | – | – | – | inactive | inactive | inactive | inactive | inactive | inactive | inactive | Active | inactive |
